Source: PubChem
MT stabilize HCS: stabilizes microtubules in HeLa cells; HeLa tubulin immunostaining HCS, 24 h; share of cells brighter than vehicle mean+2SD; actives 0.83% (n = 200,000); % tubulin-high responders, % at 10 µM;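 active = plate Z-score above 3 for both tubulin-high and condensed-nucleus cell shares, with cell loss under 80%, at 10 µM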;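 note: anti alpha tubulin signal scored within the nucleus-defined area of each cell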
bCat nuc transl: alters nuclear translocation of beta-catenin in HeLa cells. immunofluorescence imaging. nuclear translocation activity, % at 5 µM. actives 0.3% (n = 190,000). AID 1665;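 active = nuclear translocation activity above 50% at 5 µM, with a well cell count of 50 or more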;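 note: per-cell ratio of nuclear to cytoplasmic median beta-catenin stain intensity; plate controls were DMSO negative control for no effect and GSK-3 inhibitor IX positive control for full effect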
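Test system: HeLa cells, endogenous beta-catenin; Compound: single 5 µM dose plus 0.02–20 µM confirmation series; Times: compound exposure 24 h at 37°C; Signal: fluorescence imaging of beta-catenin antibody stain plus DAPI; Read-out: % activation, nuclear-to-cytoplasmic median beta-catenin signal ratio per cell.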
BaF3 parental: counter-screen for JAK2V617F inhibitors: parental Ba/F3 viability inhibitors | CellTiter-Glo ATP luminescence | inhibition, % at 5.6 µM | actives 1.1% (n = 220,000) | AID 1486;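 active = inhibition above a per-campaign cutoff, the mean inhibition of all tested compounds plus 3 SD, cut at about 27% in these data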;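 note: 0% = DMSO wells and 100% = JAK Inhibitor I control wells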
APP 5UTR inh: APP translation inhibition. SH-SY5Y APP 5'UTR-luciferase reporter, luminescence. actives 0.82% (n = 190,000). inhibition, % at 2 µM;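 active = inhibition above a set limit, derived from the sample mean plus 3 SD, cut at about 45% in these data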
Ba/F3 V617F tox: lowers viability of Ba/F3 cells expressing EpoR and JAK2V617F | actives 1.1% (n = 220,000) | inhibition, % at 5.6 µM | ATP luminescence;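 active = inhibition above the campaign mean plus 3 SD over all tested compounds, cut at about 24% in these data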;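 note: cytokine-independent growth of Ba/F3 cells driven by EpoR plus mutant JAK2; 0% = DMSO-treated cells and 100% = JAK inhibitor I control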
IEC-6 cytotox: counter-screen for KLF5 inhibitors: cytotoxicity in IEC-6 cells. IEC-6 cytotoxicity, luminescence viability. inhibition, % at 5 µM. actives 0.78% (n = 290,000). AID 1825; in the data active = inhibition above about 22%;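 note: 0% = plate median of test compound wells and 100% = cytotoxic reference compound wells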
Numbers without * were called inactive; . = no result shown. Rows were chosen to be rich in hits. Some 2.2% of all compounds tested hit in one or more screens of this group.

SMILES | MT stabilize HCS | bCat nuc transl | BaF3 parental | APP 5UTR inh | Ba/F3 V617F tox | IEC-6 cytotox
CCCN1CCN(S(=O)(=O)c2c(C)[nH]c(C)c2C(=O)N2CCCCC2)CC1 | . | . | . | . | . | -9.0
CCOC(=O)CSc1nnc(NC(=O)c2ccc3c(c2)OCO3)s1 | . | . | . | . | . | -0.8
NC(=O)CN1C(=O)C(=O)N(Cc2ccccc2)C1=O | . | . | . | . | . | -0.7
COC(=O)Nc1ccc2c(c1)N(C(=O)CCN(C)C)c1ccccc1CC2 | . | . | . | . | . | 2.3
COc1ccc(NC(=O)Cc2ccc(Cl)c(Cl)c2)cn1 | 2.0 | -0.6 | 2.2 | -8.7 | -1.8 | 0.2
Cc1cc2nc(-c3ccc(SCc4ccc(C(=O)O)cc4)nc3)[nH]c2cc1C | 17.5* | 12.0 | 4.6 | -89.1 | -0.8 | -6.7
CC1(C)CC(N2CCN(Cc3ccccc3)CC2)=CC(=[N+]2CCCCC2)C1 | . | 0.8 | 70.7* | . | 80.1* | 3.6
COC(=O)C[N+](C)(C)CC#Cc1ccccc1 | 1.3 | -2.3 | 7.7 | -13.0 | -0.9 | -6.8
C#CC(=O)N(c1ccc(OC)cc1OC)C(C(=O)NC1CCCC1)c1cccs1 (centres undefined) | 2.0 | 31.6 | 26.6* | 15.4 | 100.9* | 102.3*
CCOc1ccccc1CN1CCN(C/C=C/c2ccc(OC)cc2)CC1CCO (centres undefined) | 2.0 | 1.0 | 43.1* | 15.1 | 3.8 | 11.1
Fc1ccc(NC(=S)N2CCCN(c3ccc(C(F)(F)F)cn3)CC2)c(F)c1 | . | 0.5 | 32.9* | . | 35.4* | -6.0
Cn1c(/C=C/c2ccc([N+](=O)[O-])o2)nc2ccccc2c1=O | 1.8 | 11.6 | 67.0* | 36.7 | 87.3* | 5.8
Cc1ccc2c(c1)N(C(=O)CCC(=O)NCc1cccnc1)CC(C)O2 (centres undefined) | . | . | . | . | . | -8.2
Cc1cc(Sc2nnc(/N=C/N(C)C)s2)c2ccccc2n1 | . | -4.1 | 73.3* | . | 90.4* | 11.0
COc1ccccc1Nc1ccc(C(=O)NCc2cccs2)cn1 | 2.5 | 0.7 | 7.1 | 1.6 | -2.7 | 2.1
Cc1ccc(C(=O)Nc2ncc(Cc3ccc(F)cc3)s2)o1 | 2.0 | 0.5 | 71.3* | -133.7 | 79.7* | 45.4*
O=C(CN(Cc1ccc(F)cc1)C(=O)CCC(=O)Nc1ccccn1)NCCc1ccccc1 | . | . | . | . | . | -7.2
CO/N=C/C(=N\Nc1ccc(OC)cc1)C(=O)c1ccc(OC)cc1 | 53.5* | . | 2.7 | 8.8 | -2.7 | -1.8
C#CC[N+](C)(C)C(C#Cc1ccccc1)CC=C (centres undefined) | 4.1 | -1.8 | 47.9* | -3.1 | 26.1* | 1.3
O=C(NCc1cccs1)C1CCN(c2ccc(S(=O)(=O)N3CCOCC3)cc2Cl)CC1 | 27.3* | 106.1* | 77.8* | 92.7* | 72.6* | 76.1*
CCc1cc(=O)oc2cc3occ(C)c3cc12 | 3.3 | 1.7 | -0.4 | 4.3 | -0.1 | 5.6
CS(=O)(=O)N1CCN(c2c(Cl)cccc2[N+](=O)[O-])CC1 | 1.7 | 0.2 | 50.9* | -0.5 | 4.1 | 1.4
COc1cccc(C(=O)Nc2ncc3c(n2)CC(c2ccc(OC)cc2OC)CC3=O)c1 (centres undefined) | 67.0 | 72.6* | 5.2 | 17.8 | -0.9 | 19.9
COC(=O)CSC1=C(C#N)C(c2sccc2C)CC(=O)N1 (centres undefined) | 1.4 | -0.6 | 4.5 | -14.6 | -1.9 | -2.6
CCNC(=S)NNC(=O)c1cc(-c2ccc(OCC)cc2)nc2ccccc12 | 2.6 | 1.9 | 31.2* | -126.8 | 24.4* | 14.1
CC(=O)Nc1ccc(S(=O)(=O)N2CCC(NC(=O)C(Cc3ccccc3F)NC(C)=O)CC2)cc1 (centres undefined) | . | . | . | . | . | -10.7
CC(C)CNC(=S)N(CCO)Cc1cc2cc3c(cc2[nH]c1=O)OCO3 | . | . | . | . | . | -2.9
COc1cc(CNC(C)C23CC4CC(CC(C4)C2)C3)cc(OC)c1OC (centres undefined) | . | . | . | . | . | -1.7
COc1ccc(CNC(=O)CSc2nc(-c3ccccc3)cc(-c3cccs3)c2C#N)cc1 | 0.8 | . | 1.3 | -9.1 | -3.3 | 5.1
CC(C)CCN1CCNC(=O)C1CC(=O)N(C)CCCN1CCOCC1 (centres undefined) | . | . | . | . | . | 1.2
